Experimental data pooled from the literature.
Lines come from different studies, so protocols differ.
Read-out: cell growth or viability

| SMILES | cell line | method | concentration | time | endpoint | value |
| --- | --- | --- | --- | --- | --- | --- |
| CCCN1C(=O)[C@H](CC(C)C)NC(=O)[C@@H](N(C)C(=O)[C@H](CC2CCC2)NC(=O)[C@@H]2C[C@@H](F)CN2C(=O)[C@@](C)(O)C(F)(F)F)CCCCNC(=O)C2(CC2)NC(=O)[C@@H]1Cc1cc(Cl)ccc1Cl | NCI-H526 | MTT | – | 5 days | GI50 | 41 nM |
| O=C(C=Cc1ccccc1)Nc1cc(-c2ccnc(N3CCOCC3)c2)ccn1 | MDA-MB-231 | MTT | 5 µM | – | inhibition | 78.3% |
| Cc1c(Cc2ccccc2)c(=O)oc2c(C)c(OCC(=O)NN=Cc3ccc([N+](=O)[O-])cc3)ccc12 | MDA-MB-231 | MTT | 125 µg/mL | – | viability | 23.7% |
| CC(C)C[C@@H]1NC(=O)[C@@H](N(C)C(=O)[C@H](CC2CCC2)NC(=O)[C@@H]2C[C@@H](F)CN2C(=O)C2(C(F)(F)F)CC(F)(F)C2)CCCCNC(=O)C2(CC2)NC(=O)[C@H](Cc2cc(Cl)ccc2Cl)N(C)C1=O | NCI-H526 | MTT | – | 5 days | GI50 | 240 nM |
| CCNC(=S)NNC(=O)COc1ccc2c(C)c(CC)c(=O)oc2c1C | MDA-MB-231 | MTT | 62.5 µg/mL | – | viability | 84.5% |
| C[C@@H]1CC[C@@H]([C@](C)(O)CNCc2ccccc2F)[C@H](OCc2ccccc2)C1 | MDA-MB-231 | MTT | 30 µM | 72 h | inhibition | 44.1% |
| Cc1c(C(=O)O)ccc2c3n(nc12)[C@@H]1[C@H](C3)N(CC2CC2)[C@@]2(C(=O)Nc3cc(Cl)ccc32)[C@H]1c1cccc(Cl)c1F | hTERT-RPE1 | ATP luminescence | – | 72 h | GI50 | 21 nM |
| COc1ccc(CNC[C@@](C)(O)[C@@H]2CC[C@@H](C)C[C@H]2OCc2ccccc2)cc1 | MDA-MB-231 | MTT | 30 µM | 72 h | inhibition | 83.5% |
| C=CC(=O)NC1CCN(c2ncc3ncnc(Nc4ccc(Oc5ccc6c(c5)ncn6C)c(C)c4)c3n2)CC1 | Panc 04.03 | – | – | – | EC50 | 5190 nM |
| COc1cccc(CNC[C@@](C)(O)[C@@H]2CC[C@@H](C)C[C@H]2OCc2ccccc2)c1 | MDA-MB-231 | MTT | 10 µM | 72 h | inhibition | 36% |
| O=C(C=Cc1ccccc1)Nc1cccc(-c2ccnc(N3CCC(O)CC3)c2)c1 | MDA-MB-231 | MTT | 5 µM | – | inhibition | 61.6% |
| C=C(C)[C@@H]1CC[C@@H](C)C[C@H]1OCc1ccccc1 | MDA-MB-231 | MTT | 10 µM | 72 h | inhibition | 21.9% |
| CCc1c(C)c2ccc(OCc3nnc(S)n3N)c(C)c2oc1=O | MDA-MB-231 | MTT | 31.25 µg/mL | – | viability | 94.3% |
| C[C@@H]1CC[C@@H]([C@](O)(CNCc2ccccc2)COCc2ccc(F)cc2)[C@H](OCc2ccc(F)cc2)C1 | MDA-MB-231 | MTT | 30 µM | 72 h | inhibition | 101% |
| Cc1c(Cc2ccccc2)c(=O)oc2c(C)c(OCC(=O)NN=Cc3ccc(Cl)cc3)ccc12 | MDA-MB-231 | MTT | 1000 µg/mL | – | viability | 17.1% |
